Source: PubChem (The Scripps Research Institute Molecular Screening Center)
OPRM1-OPRD1 ag: agonists of OPRM1-OPRD1 heterodimerization, primary screen, cell-based, luminescence | Mu-type opioid receptor (Homo sapiens) + Delta-type opioid receptor (Homo sapiens), … | 340,000 compounds, 0.3% hits | cells | activation, % at 9.3 µM; in the data active = activation above about 18%;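 also: 0% = vehicle-treated cells and 100% = reference agonist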
HTR5A ag: HTR5A agonists in luminescence cell assay, primary screen, counter-screen for OPRM1-OPRD1 heterodimer agonist project, full-deck HTS; 340,000 compounds, 0.61% hits; AID 504692, 2011; activation, % at 9.3 µM; cell-based; 5-hydroxytryptamine receptor 5A (Homo sapiens), P47898; in the data active = activation mostly above about 9.5%, no sharp cut-off; inactive = mostly below about 7.6%;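 also: 0% = cells with vehicle only and 100% = reference agonist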
Target sequence (P47898 whole entry, looked up): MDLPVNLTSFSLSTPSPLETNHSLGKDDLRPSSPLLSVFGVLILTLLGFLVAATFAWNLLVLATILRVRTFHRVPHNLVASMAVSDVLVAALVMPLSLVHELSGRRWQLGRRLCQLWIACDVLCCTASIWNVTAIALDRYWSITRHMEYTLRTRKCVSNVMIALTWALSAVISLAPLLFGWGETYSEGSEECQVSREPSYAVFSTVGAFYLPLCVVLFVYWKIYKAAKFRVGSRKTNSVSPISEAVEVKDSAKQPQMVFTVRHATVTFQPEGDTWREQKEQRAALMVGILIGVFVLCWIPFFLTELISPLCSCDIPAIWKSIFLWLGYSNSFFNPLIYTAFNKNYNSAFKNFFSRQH
HTR5A inv ctr: HTR5A inverse agonists in luminescence cell assay, primary screen, counter-screen for OPRM1-OPRD1 heterodimer inverse agonist project, full-deck HTS | HTR5A cell line, inverse agonism | 5-hydroxytryptamine receptor 5A (Homo sapiens), P47898 | inhibition, % at 9.3 µM | 340,000 compounds, 0.083% hits; in the data active = inhibition mostly above about 23%, no sharp cut-off; inactive = mostly below about 18%;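 also: 0% = cells with DMSO and 100% = no-cell wells with DMSO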
MOR-DOR inv ag: inverse agonists of MOR-DOR heterodimerization, primary screen, cell-based, luminescence. inhibition, % at 9.3 µM. cell-based MOR-DOR heterodimer luminescence, inverse agonism. 340,000 compounds, 0.21% hits. AID 504357, 2011; in the data active = inhibition above about 22%, passing the limit was not always enough;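 also: 0% = cells with DMSO and 100% = wells without cells with DMSO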
MC4R ag barr: MC4R agonists recruiting beta-arrestin, primary screen, cell-based, luminescence, agonist arm of biased-ligand search; AID 540308, 2011; activation, % at 8.9 µM; U2OS MC4R beta-arrestin complementation; percent of melanotan II response, DMSO zero; 360,000 compounds, 0.98% hits;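 active = activation above a per-plate cutoff, the mean activation of sample wells on that plate plus 3 SD, cut at about 8% in these data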
Target sequence (P32245 whole entry, looked up): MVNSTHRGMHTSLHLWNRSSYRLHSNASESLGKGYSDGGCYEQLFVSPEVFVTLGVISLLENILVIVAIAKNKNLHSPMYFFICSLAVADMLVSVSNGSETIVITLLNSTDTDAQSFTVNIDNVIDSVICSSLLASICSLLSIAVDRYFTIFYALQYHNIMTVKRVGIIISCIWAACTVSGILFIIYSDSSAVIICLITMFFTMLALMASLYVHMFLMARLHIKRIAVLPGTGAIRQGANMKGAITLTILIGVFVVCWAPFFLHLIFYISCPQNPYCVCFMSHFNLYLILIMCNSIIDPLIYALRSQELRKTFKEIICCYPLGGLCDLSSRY
MC4R antag cAMP: MC4R antagonists of cAMP signaling, primary screen, cell-based, TR-FRET, antagonist arm of biased-ligand search. Melanocortin receptor 4 (Homo sapiens), P32245. MC4R-expressing cells, MTII-stimulated cAMP, LANCE TR-FRET. inhibition, % at 6.5 µM. 360,000 compounds, 0.48% hits. AID 540295, 2011;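 active = inhibition above its plate's cutoff, the mean of tested wells on that plate plus 3 SD, cut at about 29% in these data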;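 also: 0% = Melanotan II alone and 100% = Melanotan II plus saturating MCL0020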
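System: U2OS-MC4R stable cell line; Technique: Eu-cAMP/anti-cAMP TR-FRET, emission 671 nm; Repeats: single well per compound; Also added: Melanotan II; Dosing: one concentration, 6.5 µM nominal; Schedule: 30-min compound, 1-h challenge, 1-h detection, room temperature.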
MC4R barr ag: MC4R beta-arrestin agonists, retest, confirmation, cell-based, luminescence, U2OS; 2,400 compounds, 31% hits; shares compounds with MC4R ag barr; U2OS MC4R beta-arrestin recruitment; scaled DMSO 0%, Melanotan II 100%; activation, % at 8.9 µM;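 active = mean activation across replicates above the hit cutoff set in the earlier primary screen, cut at about 8% in these data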
MOR-DOR barr ag: agonists of MOR-DOR heterodimerization, counter-screen for MC4R biased agonist project, cell-based, luminescence; shares compounds with MC4R ag barr; U2OS PathHunter beta-arrestin, beta-gal luminescence; percent of deltorphin B response, DMSO zero; activation, % at 9.2 µM; 2,400 compounds, 5.8% hits; AID 602194, 2012;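 active = mean activation across replicates exceeds the hit threshold derived in the earlier primary screen, cut at about 18% in these data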;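 also: 100% = deltorphin B at 0.9 µM final and 0% = DMSO alone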
* hit, by the source's call; · = no result given. Sampled rows, rich in hits. Any-hit rate of the full collection: about 2.4%.

SMILES	OPRM1-OPRD1 ag	HTR5A ag	HTR5A inv ctr	MOR-DOR inv ag	MC4R ag barr	MC4R antag cAMP	MC4R barr ag	MOR-DOR barr ag
O=C(Nc1nc(-c2ccc([N+](=O)[O-])cc2)cs1)c1c(F)cccc1F	10.7	8.4	-23.1	-59.0	23.8*	15.3	0.8	4.4
CCCC1CC(C)(c2csc(Nc3ccc(OCC)cc3)n2)OC1=O (stereo unspecified)	2.7	1.2	-14.6	-15.8	5.7	-0.1	·	·
NC(=O)COC(=O)c1ccccc1Oc1ccccc1	-1.6	0.7	-1.9	7.3	-0.5	23.8	·	·
O=C(CC1CC2CCC1C2)N1CCN(S(=O)(=O)c2ccc(F)cc2)CC1 (stereo unspecified)	·	·	·	·	2.1	4.5	·	·
CCOC(=O)c1ccc(NC(=O)Nc2cc(C)on2)cc1	1.1	9.2	4.0	-6.4	10.5*	1.4	4.4	7.1
COc1ccc(NC(=O)Nc2cccc(Cl)c2Cl)c(OC)n1	8.8	2.9	-14.6	-45.9	23.3*	4.2	5.4	6.1
CCn1c(CC(=O)Nc2ccc(C)c(Cl)c2)nnc1SCCOc1ccc(OC)cc1	1.8	1.3	-36.9	-9.5	10.7*	-4.8	0.0	7.0
CC(C)(C)c1cc[n+](-c2[nH]c(=O)sc2/C=N/NC([S-])=Nc2ccccc2)cc1	3.6	-1.5	-3.1	-18.1	-0.6	0.1	·	·
O=C1COc2ccc(C(=O)COC(=O)c3nc(Cl)ccc3Cl)cc2N1	-1.9	0.5	8.2	12.1	-0.1	4.6	·	·
O=C(Nc1ccc(N2CCOCC2)cc1)c1ccc2nc(-c3ccco3)c(-c3ccco3)nc2c1	12.4	-1.5	20.3	-69.0	10.4*	-13.7	-0.7	17.0
CCc1ccc(N=C2NC(=O)/C(=C/c3cc(OC)c(O)c(OC)c3)S2)cc1	2.8	6.4	-23.8	-13.4	13.6*	2.2	13.2*	6.6
CCOc1ccc(-c2nnc(-c3ccc(OC)cc3)o2)cc1	3.5	2.7	8.0	-14.8	30.8*	3.5	1.1	4.7
COc1ccc(-c2csc(NC(=O)c3nc(-c4ccccc4)oc3C)n2)cc1	-1.7	3.9	-9.4	8.4	11.8*	-3.0	2.4	3.6
O=C1NC(=Nc2ccccc2)S/C1=C/c1cccnc1	-2.5	-0.5	15.1	13.8	-0.9	1.6	·	·
CC[C@@H](C)[C@@H]1CN([C@@H](C)CN2CCC[C@H]2CN2C(N)=NC[C@@H]2Cc2ccccc2)C(=N)N1CCc1ccc(Cl)c(Cl)c1	-1.2	-12.3	-20.0	6.6	0.8	22.9	·	·
CN1C(=O)/C(=C/c2ccccc2OCc2ccccc2)NC1=S	5.1	2.3	-17.0	-26.4	-1.5	-2.4	·	·
CSc1sc(-c2nnc(SCC(=O)Nc3ccc(Cl)cc3)n2C)c2c1C=CCC2	·	·	·	·	15.7*	11.9	7.8	9.3
N#CC(=C1C=CC(=NO)C(Cl)=C1)c1ccc(Cl)cc1	-2.0	0.2	-0.7	8.7	-2.1	-22.0	·	·
CC1CCCC(C)N1c1ccc(S(=O)(=O)N2CCOCC2)cc1Cl (stereo unspecified)	3.8	-1.7	4.5	-28.4	2.6	5.1	·	·
O=C(Nc1ccccc1)c1ccc(OC(=O)c2ccccc2)cc1	3.8	0.6	-2.4	-19.0	9.8*	-2.1	5.3	2.0
Cc1onc(-c2ccccc2Cl)c1C(=O)NC(=S)NCC(=O)c1ccccc1	-1.4	4.9	-3.4	9.7	19.0*	2.8	3.6	4.7
Cc1cc(-c2ccc(S(=O)(=O)N(C)Cc3ccccc3)cc2)on1	1.9	7.3	-27.4	-10.2	25.3*	-7.9	-2.3	6.2
O=C1/C(=C/c2cccc([N+](=O)[O-])c2)CSc2ccc(Cl)cc21	-3.0	0.5	-19.1	15.8	11.3*	5.3	-1.0	2.4
O=C(Oc1ccc(NC(=O)c2cc3c(cc2Br)OCO3)cc1)c1ccccc1	5.5	-3.4	12.0	-25.1	14.4*	5.3	6.0	5.7
COc1ccc(CNC(=O)[C@@H](NC(=O)C2CCN(C(=O)[C@@H](N)CC(C)C)CC2)C(C)C)cc1	-2.3	4.1	3.1	11.7	-1.6	-0.3	·	·
SMILES	OPRM1-OPRD1 ag	HTR5A ag	HTR5A inv ctr	MOR-DOR inv ag	MC4R ag barr	MC4R antag cAMP	MC4R barr ag	MOR-DOR barr ag
Cc1cc(NC(=O)CCSc2nc(-c3ccco3)cc(C(F)(F)F)n2)no1	5.3	-3.0	19.6	-31.1	9.9*	7.5	2.9	6.0
CCc1nnc(NS(=O)(=O)c2ccc(NC(=S)NC(=O)/C=C/c3ccccc3)cc2)s1	-2.8	-0.9	0.2	17.1	-1.4	9.7	·	·
COC(=O)c1sccc1NC(=O)c1ccc2c(c1)OCO2	6.7	6.2	-16.4	-41.6	14.5*	9.2	-1.4	1.7
O=C(NC1CCCCC1)C(c1cccs1)N(C(=O)C(F)(F)F)c1ccccc1 (stereo unspecified)	7.8	9.5	4.2	-44.7	27.1*	3.9	4.7	6.5
CCC(Sc1nc2n[nH]c(C)c2c(=N)n1-c1cccc(Cl)c1)C(=O)NCCOC (stereo unspecified)	-0.4	-1.5	3.3	1.9	-1.7	5.8	·	·
COc1ccc(-c2nnn(CC(=O)N(Cc3ccc(F)cc3)C(C(=O)NC3CCCC3)c3ccc(F)cc3)n2)cc1 (stereo unspecified)	1.8	3.0	-29.2	-10.4	9.7*	0.3	-0.2	2.7
COc1cc2c(cc1NC(=O)Nc1ccc(F)cc1)oc1ccccc12	-1.4	2.5	-15.6	7.6	10.8*	-3.8	0.6	2.9
O=[N+]([O-])c1ccc(N/N=C/c2ccccc2O)cc1	1.8	2.1	-8.2	-9.9	-1.6	-2.9	·	·
CN(Cc1c(C(=O)N/N=C/c2ccccc2)nnn1-c1nonc1N)c1ccccc1	-0.1	-1.5	5.8	0.5	-2.2	7.2	·	·
COC(=O)c1cc(NC(=O)Nc2cccc(Cl)c2)ccc1Cl	1.3	7.1	0.1	-7.3	2.4	-1.9	·	·
COCCCNC(=O)c1c(N)n(/N=C/c2cccnc2)c2nc3ccccc3nc12	0.2	5.0	4.3	-1.1	10.1*	3.0	4.7	5.0
O=C(Nc1nc(-c2ccc(F)c(F)c2)cs1)c1cnccn1	-1.4	6.2	-33.7	7.5	-2.1	7.7	·	·
